Article PMC6500479 (Journal of controlled release : official journal of the …, 2019)
Bridges are numbered along the chain shown (N, C = ends). Where no end group is shown, it is not given here. FAM = carboxyfluorescein; Ahx = NCCCCCC(=O)O

Columns and labels:
[1] = tested on: bovine serum albumin (BSA); test: Binding to control protein BSA
[2] = tested on: 4T1 mouse mammary carcinoma; test: In vivo homing to 4T1 orthotopic breast tumors; conditions: 5 min, 15 min or 1 h after IV injection, IF
In short: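 4T1 tumors came from 1 × 10⁶ cells in 100 μL PBS injected into the mammary fat pad of female BALB/c mice. FAM-labelled test peptide was given IV, 100 μL of 1 mg/mL in PBS, and circulated 5 min, 15 min or 1 h before PBS perfusion. Fixed frozen sections were blocked in 1% BSA/0.1% Triton X-100 for 1 h at RT. Primaries (1:200) ran overnight at 4 °C, secondaries (1:200) 1 h at RT, with anti-CD31 for vessels. DAPI mounting, confocal imaging.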

macrophages = conditions: ref [22]; cited from earlier work

| Substance | Binding to BSA [1] | Accumulation in tumors over time [2] | Inhibition of FAM-CRV binding to macrophages (macrophages) |
| --- | --- | --- | --- |
| GGSGGSKG ({FAM-Ahx}-GGSGGSKG-OH) [FAM-GGS] | neither peptide bound | little accumulation in tumors |  |
| Biotinylated CRV: Biotinylated CRV (CRVLRSGSC; disulfide 1-9; also: biotin, position not given here) |  |  | inhibits the binding of FAM-CRV to macrophages |
